Shown are actives, neighbours in structure and some others; about 3.1% of the full set was active somewhere.
KCNQ1 act – potentiators or activators of KCNQ1 channel, primary screen, cell-based, thallium flux, high-throughput. Potassium voltage-gated channel subfamily KQT member 1 (Homo sapiens), P51787. CHO-K1 KCNQ1, thallium flux FluxOR fluorescence; hits give high values. B-score at 10 µM. actives 0.35% (n = 310,000). AID 2648, 2010;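 active means fluorescence ratio B-score, a plate-corrected score, at least three library SD, with initial intensity B-score within 5 SD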
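Assay system: CHO-K1 cells stably expressing KCNQ1; Medium: assay buffer with matched DMSO; Also added: K+/Tl+ depolarizing stimulus; Dosing: single dose; Timing: dye 90 min, compound 20 min, room temperature; Measured by: kinetic FluxOR thallium fluorescence, 10-s 1-Hz baseline, 110-s post-stimulus read; Read-out: peak-minus-minimum fluorescence over initial fluorescence, negative-control normalized, B-scored.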
hERG protect – hERG rescue from dofetilide block, primary screen, cell-based, CHO-hERG, FluxOR thallium flux, dofetilide IC70; Voltage-gated inwardly rectifying potassium channel KCNH2 (Homo sapiens), Q12809; dofetilide IC70 present; activation (rescue from dofetilide block), less the hit threshold, % at 10 µM; actives 0.51% (n = 310,000); AID 1511, 2009;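 active means activation above the mean of controls blocked by dofetilide plus 5 SD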;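 further: thallium influx through hERG after potassium depolarization seen as dye fluorescence rise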
KCNQ1 inh – inhibitors of human KCNQ1 channel, primary screen, cell-based, thallium flux, high-throughput; Potassium voltage-gated channel subfamily KQT member 1 (Homo sapiens), P51787; CHO-K1 KCNQ1, FluxOR thallium flux fluorescence; hits give high values; B-score at 10 µM; actives 1.3% (n = 310,000);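 active means compounds whose thallium flux B-score, printed positive for inhibition, exceeds three library SD while starting fluorescence stays within three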;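 further: channel opened by potassium depolarization with thallium stimulus after 20 min compound exposure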
KCNK9 block – KCNK9 potassium channel inhibitors, primary screen, HEK293 cells, thallium flux; Potassium channel subfamily K member 9 (Homo sapiens), Q9NPC2; B-score at 10 µM; actives 1.2% (n = 310,000); FluxOR thallium flux fluorescence; hits give low values;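 active means ratio B-score over 3 SD below the library mean, with starting fluorescence within 5 SD of its mean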;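 further: negative B-score means less thallium flux so channel inhibition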
Target sequence (Q9NPC2 whole entry, looked up): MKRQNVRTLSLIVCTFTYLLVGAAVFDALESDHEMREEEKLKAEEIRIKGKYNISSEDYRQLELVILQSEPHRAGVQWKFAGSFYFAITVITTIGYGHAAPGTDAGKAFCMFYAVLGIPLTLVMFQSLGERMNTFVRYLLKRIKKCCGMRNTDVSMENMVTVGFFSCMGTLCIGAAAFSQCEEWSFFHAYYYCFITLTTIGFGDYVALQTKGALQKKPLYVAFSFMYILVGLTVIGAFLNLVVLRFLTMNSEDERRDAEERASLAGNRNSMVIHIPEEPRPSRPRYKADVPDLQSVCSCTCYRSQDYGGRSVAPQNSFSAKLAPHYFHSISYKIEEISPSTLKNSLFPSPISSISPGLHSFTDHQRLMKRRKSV
KCNK3 block – human KCNK3 channel inhibitors, primary screen, CHO cells, FluxOR thallium flux, B-score. B-score at 10 µM. AID 602410, 2012. actives 0.84% (n = 340,000). Potassium channel subfamily K member 3 (Homo sapiens), O14649. FluxOR fluorescence; hits give low values;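 active means B-score under library mean minus 4 SD, starting fluorescence ratio at most library mean plus 5 SD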;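 further: more negative B-score means stronger inhibition of thallium flux through KCNK3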
KCNQ1 block val – KCNQ1 potassium channel inhibitors, confirmation, cell-based, Tl flux, duplicate. inhibition, % at 10 µM. actives 93% (n = 1,600). AID 588353, 2011. KCNQ1 cell line, FluxOR thallium flux fluorescence. shares compounds with KCNQ1 inh;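 active means primary screen active, with duplicate mean exceeding buffer control mean plus 3 SD of buffer wells, cut at about 28% in these data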;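 further: 0% = buffer control ratio and 100% = XE991 inhibitor control ratio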
CHO Tl flux – thallium flux effects in parental CHO cells, counter-screen for KCNQ1 inhibitor project, cell-based, Tl flux | shares compounds with KCNQ1 inh | AID 588366, 2011 | fluorescence ratio (Tl flux) at 10 µM | actives 21% (n = 1,600) | parental CHO-K1, FluxOR thallium flux fluorescence ratio; hits give low values; zero means no signal rise above baseline;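 active means mean of duplicate thallium-flux fluorescence ratios in parental host cells more than 5 SD below the buffer control mean, cut at about 0.38 in these data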;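 further: ratio is peak minus minimum fluorescence divided by baseline fluorescence; actives read low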
KCNQ1 ephys val – KCNQ1 channel inhibitors, confirmation, orthogonal assay, cell-based, automated electrophysiology. KCNQ1-CHO cells, automated patch clamp current. shares compounds with KCNQ1 inh. calls only at 10 µM. actives 20% (n = 490);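 active means KCNQ1 current drop exceeding 3 SD of negative control wells, seen in both duplicate runs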;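 further: steady state current during a 2 s step from -80 to +40 mV; negative values mean current inhibition and positive values mean potentiation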
KCNQ2 spec – KCNQ2 channel inhibition, selectivity assay for KCNQ1 inhibitor project, cell-based. shares compounds with KCNQ1 inh. KCNQ2 cells, FluxOR thallium flux fluorescence. inhibition, % at 10 µM. actives 71% (n = 1,600). AID 651746, 2012;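 active means mean percent inhibition of the KCNQ2 thallium signal more than 5 SD above the buffer-only control wells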;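 further: KCNQ2 expressed in CHO cells; 0% = buffer control wells and 100% = XE-991 inhibitor control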
KCNQ1 KCNE1 spec – KCNQ1/KCNE1 channel inhibition, selectivity assay for KCNQ1 inhibitor project, CHO-K1 cells, thallium flux, FluxOR | AID 652147, 2013 | inhibition, % at 10 µM | FluxOR thallium flux fluorescence | shares compounds with KCNQ1 inh | actives 77% (n = 1,600);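 active means mean percent inhibition of duplicate wells above the buffer-only control mean plus 3 SD of those controls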;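 further: 0% = buffer only wells and 100% = XE-991 inhibitor control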
An asterisk follows results filed as active.

Screening CCCSc1nsc(NC(=O)CC)n1 returned KCNQ1 act inactive, hERG protect -4, KCNQ1 inh inactive, KCNK9 block inactive and KCNK3 block inactive.
`Cc1ccc2c(c1)N(CC(=O)NCCCN1CCN(C)CC1)C(=O)CO2` gave KCNQ1 act inactive, hERG protect -5, KCNQ1 inh inactive, KCNK9 block inactive and KCNK3 block inactive.
For CC(=O)c1ccc(NC(=O)CC(C)S(=O)(=O)c2ccc3c(c2)CCN3C(C)=O)cc1 (centres undefined) the results were KCNQ1 act inactive, hERG protect -3, KCNQ1 inh inactive, KCNK9 block inactive and KCNK3 block inactive.
Screening Clc1ccc(CN=C(Nc2ccccc2)NC2CCCCC2)cc1 returned KCNQ1 act inactive, hERG protect -8, KCNQ1 inh 8*, KCNK9 block inactive, KCNK3 block inactive, KCNQ1 block val 48*, CHO Tl flux 0.46, KCNQ2 spec inactive and KCNQ1 KCNE1 spec 38%*.
For Cc1cc(OCC(=O)Nc2ccncc2)cc(C)c1Br the results were KCNQ1 act inactive, hERG protect -19, KCNQ1 inh 8*, KCNK9 block inactive, KCNK3 block inactive, KCNQ1 block val 131*, CHO Tl flux 0.48, KCNQ1 ephys val inactive, KCNQ2 spec 96%* and KCNQ1 KCNE1 spec inactive.
`O=c1c2c3c(sc2nc(NCCO)n1CCc1ccccc1)CCCCC3` gave KCNQ1 act inactive, hERG protect -14, KCNQ1 inh 6*, KCNK9 block inactive, KCNK3 block inactive, KCNQ1 block val 67*, CHO Tl flux 0.45, KCNQ2 spec 92%* and KCNQ1 KCNE1 spec 100%*.
`COc1ccc(-c2nc3ccccc3nc2-c2ccc(OC)cc2)cc1` gave KCNQ1 act inactive, hERG protect -9, KCNQ1 inh 10*, KCNK9 block inactive, KCNK3 block inactive, KCNQ1 block val 88*, CHO Tl flux 0.34*, KCNQ2 spec 96%* and KCNQ1 KCNE1 spec 115%*.
Screening CC(C)(C)c1nc(N2CCN(C(=O)c3ccco3)CC2)c2nnn(Cc3ccccc3)c2n1 returned KCNQ1 act inactive, hERG protect -9, KCNQ1 inh 7*, KCNK9 block inactive, KCNK3 block inactive, KCNQ1 block val 118*, CHO Tl flux 0.39, KCNQ1 ephys val inactive, KCNQ2 spec 105%* and KCNQ1 KCNE1 spec 132%*.
`COc1ccc(NC(=O)c2c(NC(=O)CCC(=O)O)sc(-c3ccccc3)c2C)cc1` gave KCNQ1 act inactive, hERG protect -4, KCNQ1 inh inactive, KCNK9 block inactive and KCNK3 block inactive.
`CC(C)CN(C(=O)c1ccco1)C1CCS(=O)(=O)C1` (centres undefined) gave KCNQ1 act inactive, hERG protect -10, KCNQ1 inh inactive, KCNK9 block inactive and KCNK3 block inactive.
`Cc1ccccc1OCC(=O)Nc1ccccc1N1CCCCC1` gave KCNQ1 act inactive, hERG protect -9, KCNQ1 inh 8*, KCNK9 block -8*, KCNK3 block inactive, KCNQ1 block val 120*, CHO Tl flux 0.46, KCNQ1 ephys val inactive, KCNQ2 spec 95%* and KCNQ1 KCNE1 spec 170%*.
O=C(O)CN1C(=O)/C(=C\c2ccccc2OCc2ccc(Cl)cc2Cl)SC1=S was read as KCNQ1 act inactive, hERG protect -6, KCNQ1 inh inactive, KCNK9 block inactive and KCNK3 block inactive.
For O=C(COc1ccc(Br)cc1)N1CCc2ccccc2C1 the results were KCNQ1 act inactive, hERG protect -12, KCNQ1 inh inactive, KCNK9 block inactive and KCNK3 block inactive.
For O=C(Oc1ccc(C(=S)N2CCOCC2)cc1Cl)c1ccccc1F the results were KCNQ1 act inactive, hERG protect -3, KCNQ1 inh inactive, KCNK9 block inactive and KCNK3 block inactive.
Screening Cc1ccc(C2CN=NC23CCc2ccccc2C3=O)cc1 (centres undefined) returned KCNQ1 act inactive, hERG protect -9, KCNQ1 inh inactive, KCNK9 block inactive and KCNK3 block inactive.
`CC(C)(C)c1ccc(C(=O)Cn2cnnc2C#N)cc1` gave KCNQ1 act inactive, hERG protect -9, KCNQ1 inh 6*, KCNK9 block inactive, KCNK3 block inactive, KCNQ1 block val 79*, CHO Tl flux 0.47, KCNQ2 spec inactive and KCNQ1 KCNE1 spec 36%*.
Screening CC(C)Cn1c(N)c(C(=O)COC(=O)c2cc(-c3ccccc3)nc3ccccc23)c(=O)n(C)c1=O returned KCNQ1 act inactive, hERG protect -10, KCNQ1 inh 7*, KCNK9 block inactive, KCNK3 block inactive, KCNQ1 block val 106*, CHO Tl flux 0.44, KCNQ1 ephys val inactive, KCNQ2 spec 120%* and KCNQ1 KCNE1 spec 156%*.
Cn1cc(CNCc2ccc(OC(F)(F)F)cc2)c(-c2ccc3c(c2)OCCO3)n1 was read as KCNQ1 act inactive, hERG protect -20, KCNQ1 inh 10*, KCNK9 block inactive, KCNK3 block inactive, KCNQ1 block val 124*, CHO Tl flux 0.49, KCNQ1 ephys val inactive, KCNQ2 spec 112%* and KCNQ1 KCNE1 spec 60%*.
`c1ccc(-c2nc(N3CCOCC3)sc2-c2ccccc2)cc1` gave KCNQ1 act inactive, hERG protect -7, KCNQ1 inh 8*, KCNK9 block inactive, KCNK3 block inactive, KCNQ1 block val 99*, CHO Tl flux 0.41, KCNQ1 ephys val inactive, KCNQ2 spec 100%* and KCNQ1 KCNE1 spec 162%*.

Bioassay records as filed in PubChem.
